We go through seven compounds from ChEMBL document CHEMBL1145451, “Discovery of isonicotinamide derived beta-secretase inhibitors: in vivo reduction of beta-amyloid” (J Med Chem, 2007).

Series [1] is described as follows: Drug level in APP-YAC mouse brain at 20 mg/kg, iv after 30 mins. Details: dose 20 mg/kg, route intravenous. In kind it is ADME, organism-based. As to conditions: read-out: Drug uptake. The procedure, abridged:
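Brain penetration: brain concentration in mice measured 30 min after a 20 mg/kg i.v. dose, n of 3, reported in nM.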

Series [2] concerns the target T1, Beta-secretase 1 (Homo sapiens, UniProt P56817). The series can be described thus: Inhibition of BACE1 by ECL assay.
Series [3] addresses T1, Beta-secretase 1. The series can be described thus: Inhibition of BACE1 assessed as effect on soluble APPbeta N-terminal fragment secretion in HEK293T cells. The series is classed as cell-based, HEK-293T.
In a further series the test system is LLC-PK1. The series can be described thus: Ratio of permeability from basolateral to apical over apical to basolateral side in LLC-PK1 cells transfected with MDR1 by PGP assay. The series is classed as ADME, cell-based. The note with it: human.
Series [4] can be described thus: Ratio of drug level in APP-YAC mouse brain to IC50 for BACE1 in HEK293T cells. The note with it: hek-293t. The series is classed as ADME, cell-based.
The test system of another series is Mus musculus. The series can be described thus: Reduction of beta amyloid protein 40 level in transgenic APP-YAC mouse at 50 mg/kg, iv after 3 hrs relative to control. In kind it is functional. Details: scale not given: the % may be the effect or the level left. The procedure, abridged:
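APP-YAC mice (human WT APP on a yeast artificial chromosome) given i.v. bolus; brain Aβ40 measured at 0.5–4.5 h (time course, 50 mg/kg) and at 3.0 h across 6.25–50 mg/kg; reduction relative to vehicle-treated animals, Tukey-Kramer HSD statistics; γ-secretase inhibitor as positive control.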

A short description of series [5]: Drug level in APP-YAC mouse brain at 50 mg/kg, iv after 0.5 hrs. In kind it is ADME, organism-based. As to conditions: read-out: Drug uptake. Also on record: dose 50 mg/kg, route intravenous. Summed up:
(§1)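 Time course: transgenic mice expressing human WT APP from a yeast artificial chromosome given a 50 mg/kg i.v. bolus; brain drug concentration measured at 0.5, 1.5, 3 and 4.5 h post-dose.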

Series [6] in a line: Drug level in APP-YAC mouse brain at 50 mg/kg, iv after 4.5 hrs. The note with it: read-out: Drug uptake. Also on record: dose 50 mg/kg, route intravenous. The series is classed as ADME, organism-based. Summed up:
as §1

In series [7] the test system is Brain. The series can be described thus: Drug level in APP-YAC mouse brain at 50 mg/kg, iv. In kind it is ADME, organism-based. As to conditions: in vivo, read-out: Drug uptake. Also on record: dose 50 mg/kg, route intravenous. Summed up:
(§2)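 Dose response: APP-YAC transgenic mice given i.v. bolus doses of 6.25, 12.5, 25 or 50 mg/kg; brain drug concentration determined 3.0 h post-dose.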

Series [8] deals with Brain. The series can be described thus: Drug level in APP-YAC mouse brain at 25 mg/kg, iv. Also on record: dose 25 mg/kg, route intravenous. The note with it: in vivo, read-out: Drug uptake. The series is classed as ADME, organism-based. The procedure, abridged:
as §2

Another series has as its system Rattus norvegicus. The series can be described thus: Plasma clearance in rat at 2 mg/kg, iv. In kind it is ADME, organism-based. Also on record: dose 2 mg/kg, route intravenous. The note with it: in vivo.
The nature of series [9]: Volume of distribution in rat at 2 mg/kg, iv. The series is classed as ADME, organism-based. Also on record: dose 2 mg/kg, route intravenous. The note with it: in vivo, read-out: Vdss.
A short description of series [10]: Cmax in rat at 10 mg/kg, po. In kind it is ADME, organism-based. Also on record: dose 10 mg/kg, route oral. As to conditions: in vivo.
A short description of series [11]: Oral bioavailability in rat. The series is classed as ADME, organism-based. The note with it: in vivo.
The nature of series [12]: Half life in rat at 2 mg/kg, iv. The note with it: in vivo.

SMILES strings stand for the structures.

The term IC50 denotes the concentration at which inhibition is half-maximal. By clearance is commonly meant a measure of how efficiently the substance is removed, as volume per time. The Cmax is the maximum level reached in the sampled fluid or tissue. By bioavailability is commonly meant the share of a dose that reaches the circulation, judged against a reference dose that is usually intravenous. In general, half-life refers to the time in which the quantity being followed falls by half.

T1 sequence (P56817 whole entry, the tested form may be a part): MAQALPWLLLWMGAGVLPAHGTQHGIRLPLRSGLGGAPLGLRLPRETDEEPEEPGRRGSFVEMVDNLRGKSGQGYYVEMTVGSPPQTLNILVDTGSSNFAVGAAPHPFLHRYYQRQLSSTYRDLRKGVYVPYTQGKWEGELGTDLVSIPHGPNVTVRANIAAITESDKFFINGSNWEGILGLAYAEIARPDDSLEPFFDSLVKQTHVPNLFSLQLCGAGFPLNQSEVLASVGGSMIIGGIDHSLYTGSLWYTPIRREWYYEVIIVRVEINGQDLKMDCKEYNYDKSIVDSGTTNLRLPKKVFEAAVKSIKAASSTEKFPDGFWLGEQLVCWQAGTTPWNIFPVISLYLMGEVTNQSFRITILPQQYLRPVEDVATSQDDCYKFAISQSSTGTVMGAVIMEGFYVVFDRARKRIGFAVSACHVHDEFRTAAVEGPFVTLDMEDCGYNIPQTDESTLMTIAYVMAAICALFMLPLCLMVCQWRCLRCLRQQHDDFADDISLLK

In the case of `CC1CC1CNc1cc(C(=O)N[C@@H](Cc2ccccc2)[C@@H](N)CF)cc(N(C)S(=O)(=O)C(C)C)n1` (mixture of isomers), the concentration at 0.5 h in [1] came to 560 nM.

Turning to `CN(c1cc(C(=O)N[C@H](CO)Cc2cc(F)cc(F)c2)cc(NCC2CC2)n1)S(C)(=O)=O`, the IC50 against Beta-secretase 1 [2] turned out to be 1100 nM.

On to `CC(C)S(=O)(=O)N(C)c1cc(C(=O)N[C@@H](Cc2ccccc2)[C@@H](N)CF)cc(NC[C@H]2C[C@@H]2C)n1`, for which the IC50 is 2 nM at Beta-secretase 1 [2] and 49 nM at Beta-secretase 1 [3]. In addition, the Ratio with LLC-PK1 is recorded as greater than 50; in [4], 11.4. This compound displayed an Activity in the series on Mus musculus of 34%. In addition, the concentration at 0.5 h in series [5] amounted to 5800 nM. The concentration at 4.5 h in series [6] turned out to be 700 nM. Further, the figures for the concentration in the series with Brain [7] and with Brain [8] were 1900 nM and 700 nM, respectively. The compound further returned a clearance in the series on Rattus norvegicus of 45.8 mL/min/kg. In addition, the Vd in [9] stood at 3.9 L/kg. Moreover, the highest level in series [10] (Cmax) was 300 nM. For the same compound, the bioavailability in [11] amounted to 13%. Besides, in series [12], the half-life was 1.6 h.

In the case of `CC(C)S(=O)(=O)N(C)c1cc(C(=O)N[C@@H](Cc2ccccc2)[C@@H](N)CF)cc(N(C)C[C@H]2C[C@@H]2C)n1`, the IC50 stood at 18 nM against Beta-secretase 1 [2] and 910 nM at Beta-secretase 1 [3]. The Ratio turned out to be 4.8 with LLC-PK1 and 3.4 in series [4]. Also, the clearance in the series with Rattus norvegicus was found to be 59.1 mL/min/kg. In series [9], the Vd was found to be 4.2 L/kg. The compound further registered a Cmax in series [10] of 200 nM. The bioavailability in [11] was found to be 8%.

Take `CC(C)S(=O)(=O)N(C)c1cc(C(=O)N[C@H](CO)Cc2cc(F)cc(F)c2)cc(NC[C@H]2C[C@@H]2C)n1`: the IC50 against Beta-secretase 1 [2] is 14 nM; at Beta-secretase 1 [3] it was greater than 20000 nM.

Turning to `CC1CC1CN(C)c1cc(C(=O)N[C@@H](Cc2cc(F)cc(F)c2)[C@@H](N)CF)cc(N(C)S(=O)(=O)C(C)C)n1` (mixture of isomers), the concentration at 0.5 h in series [1] was found to be 3080 nM.

For `CCCN(CC1CC1)c1cc(C(=O)N[C@H](CO)Cc2ccccc2)cc(N(C)S(=O)(=O)C(C)C)n1`, the figures for the IC50 against Beta-secretase 1 [2] and at Beta-secretase 1 [3] were 350 nM and greater than 20000 nM, respectively. Also, the Ratio in the series with LLC-PK1 is 3.6; in series [4] it was less than 0.07. In addition, the concentration at 0.5 h in series [1] came to 1400 nM.
